Key:
Format in all cases: functional
[1] = Growth inhibition of human UACC257 cells after 48 hrs by sulforhodamine B assay; conditions: UACC-257, 48 h
Summary of the method: (§1)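 NCI 60-cell-line panel, five-dose run at 10-fold dilutions from 10^-4 to 10^-8 M, 48 h continuous exposure. Viability by SRB protein stain. Percent growth is taken from time-zero, untreated-control and treated absorbances. GI50 is the concentration giving a 50% lower net protein increase than in control cells. TGI is taken at Ti = Tz, LC50 at a 50% loss of initial protein.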

ACHN = assay: Growth inhibition of human ACHN cells after 48 hrs by sulforhodamine B assay
Summary of the method: (§2)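 NCI full ~60 cell line panel. Five 10-fold concentrations from 10^-4 to 10^-8 M, 48 h continuous exposure, SRB protein read-out. Time-zero, control and treated absorbances give percentage growth. GI50 is the concentration where [(Ti−Tz)/(C−Tz)]×100 = 50; TGI is where Ti = Tz; LC50 is where [(Ti−Tz)/Tz]×100 = −50.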

HL-60(TB) = assay: Growth inhibition of human HL-60(TB) cells after 48 hrs by sulforhodamine B assay; conditions: HL-60, 48 h
Summary of the method: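 NCI 60-cell panel protocol: cells exposed continuously for 48 h to five 10-fold dilutions from 10^-4 to 10^-8 M. Growth estimated by SRB protein staining with time-zero, untreated-control and treated absorbances. Percentage growth computed at each level, and GI50 taken as the concentration giving a 50% lower net protein increase than control cells.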

HCT-15 = assay: Growth inhibition of human HCT15 cells after 48 hrs by sulforhodamine B assay; conditions: HCT-15, 48 h; summary of the method: as §2
NCI-H460 = assay: Growth inhibition of human NCI-H460 cells after 48 hrs by sulforhodamine B assay; conditions: NCI-H460, 48 h
Summary of the method: (§3)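 NCI 60-cell-line panel (nine tumour subpanels), five-dose format: 10-fold dilutions from 10^-4 to 10^-8 M, 48 h continuous exposure, SRB protein stain. Percent growth at each level is derived from time-zero, untreated control and treated absorbances. GI50 is the concentration where [(Ti−Tz)/(C−Tz)]×100 = 50. Values outside the tested range are reported as above or below the limit.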

UACC-62 = assay: Growth inhibition of human UACC62 cells after 48 hrs by sulforhodamine B assay; conditions: UACC-62, 48 h; summary of the method: as §1
TK-10 = assay: Growth inhibition of human TK10 cells after 48 hrs by sulforhodamine B assay; conditions: TK-10, 48 h; summary of the method: as §1
HCT-116 = assay: Growth inhibition of human HCT116 cells after 48 hrs by sulforhodamine B assay; conditions: HCT-116, 48 h; summary of the method: as §2
K562 = assay: Growth inhibition of human K562 cells after 48 hrs by sulforhodamine B assay; conditions: K562, 48 h; summary of the method: as §2
CAKI-1 = assay: Growth inhibition of human CAKI-1 cells after 48 hrs by sulforhodamine B assay; conditions: CAKI-1, 48 h; summary of the method: as §2
[2] = Growth inhibition of human RXF393 cells after 48 hrs by sulforhodamine B assay; conditions: RXF 393, 48 h; summary of the method: as §3
NCI-H522 = assay: Growth inhibition of human NCI-H522 cells after 48 hrs by sulforhodamine B assay; conditions: NCI-H522, 48 h; summary of the method: as §3
MDA-MB-231 = assay: Growth inhibition of human MDA-MB-231 cells after 48 hrs by sulforhodamine B assay; conditions: MDA-MB-231, 48 h; summary of the method: as §3
HT-29 = assay: Growth inhibition of human HT-29 cells after 48 hrs by sulforhodamine B assay; conditions: HT-29, 48 h; summary of the method: as §2
[3] = Growth inhibition of human Hs 578T cells after 48 hrs by sulforhodamine B assay; summary of the method: as §2
A498 = assay: Growth inhibition of human A498 cells after 48 hrs by sulforhodamine B assay; conditions: A498, 48 h; summary of the method: as §2
SR = assay: Growth inhibition of human SR cells after 48 hrs by sulforhodamine B assay; summary of the method: as §1
SNB-19 = assay: Growth inhibition of human SNB19 cells after 48 hrs by sulforhodamine B assay; conditions: SNB-19, 48 h; summary of the method: as §1
SF-268 = assay: Growth inhibition of human SF268 cells after 48 hrs by sulforhodamine B assay; conditions: SF-268, 48 h; summary of the method: as §3
NCI-H226 = assay: Growth inhibition of human NCI-H226 cells after 48 hrs by sulforhodamine B assay; conditions: NCI-H226, 48 h; summary of the method: as §3
MOLT-4 = assay: Growth inhibition of human MOLT4 cells after 48 hrs by sulforhodamine B assay; conditions: MOLT-4, 48 h; summary of the method: as §3
SW-620 = assay: Growth inhibition of human SW620 cells after 48 hrs by sulforhodamine B assay; conditions: SW-620, 48 h; summary of the method: as §1
SK-MEL-2 = assay: Growth inhibition of human SK-MEL-2 cells after 48 hrs by sulforhodamine B assay; conditions: SK-MEL-2, 48 h; summary of the method: as §1
[4] = Growth inhibition of human HCC2998 cells after 48 hrs by sulforhodamine B assay; conditions: HCC 2998, 48 h; summary of the method: as §2
[5] = Growth inhibition of human HOP92 cells after 48 hrs by sulforhodamine B assay; conditions: HOP-92, 48 h; summary of the method: as §2
SN12C = assay: Growth inhibition of human SN12C cells after 48 hrs by sulforhodamine B assay; summary of the method: as §1
[6] = read-out: LC50 (the source's name)

COc1ccc(-c2nnc(SCC(=O)Nc3ccc(/C(C)=N/O)cc3)n2-c2ccccc2)cc1OC
GI50 [1]: > 100 µM | TGI [1]: > 100 µM | CC50 [1, 6]: > 100 µM | GI50 (ACHN): 8.08 µM | TGI (ACHN): > 100 µM | CC50 (ACHN; [6]): > 100 µM | GI50 (HL-60(TB)): > 100 µM | TGI (HL-60(TB)): > 100 µM | CC50 (HL-60(TB); [6]): > 100 µM | GI50 (HCT-15): > 100 µM | TGI (HCT-15): > 100 µM | CC50 (HCT-15; [6]): > 100 µM | GI50 (NCI-H460): > 100 µM | TGI (NCI-H460): > 100 µM | CC50 (NCI-H460; [6]): > 100 µM | GI50 (UACC-62): > 100 µM | TGI (UACC-62): > 100 µM | CC50 (UACC-62; [6]): > 100 µM | GI50 (TK-10): 11.3 µM | TGI (TK-10): 52.7 µM | CC50 (TK-10; [6]): > 100 µM | GI50 (HCT-116): 11.3 µM | TGI (HCT-116): > 100 µM | CC50 (HCT-116; [6]): > 100 µM | GI50 (K562): > 100 µM | TGI (K562): > 100 µM | CC50 (K562; [6]): > 100 µM | GI50 (CAKI-1): > 100 µM | TGI (CAKI-1): > 100 µM | CC50 (CAKI-1; [6]): > 100 µM | GI50 [2]: 2.56 µM | TGI [2]: 7.11 µM | CC50 [2, 6]: > 100 µM | GI50 (NCI-H522): 21.4 µM | TGI (NCI-H522): > 100 µM | CC50 (NCI-H522; [6]): > 100 µM | GI50 (MDA-MB-231): 4.26 µM | TGI (MDA-MB-231): 23.8 µM | CC50 (MDA-MB-231; [6]): > 100 µM | GI50 (HT-29): > 100 µM | TGI (HT-29): > 100 µM | CC50 (HT-29; [6]): > 100 µM | GI50 [3]: 3.75 µM | TGI [3]: > 100 µM | CC50 [3, 6]: > 100 µM | GI50 (A498): 2.72 µM | TGI (A498): 46.1 µM | CC50 (A498; [6]): > 100 µM | GI50 (SR): > 100 µM | TGI (SR): > 100 µM | CC50 (SR; [6]): > 100 µM | GI50 (SNB-19): 6.43 µM | TGI (SNB-19): > 100 µM | CC50 (SNB-19; [6]): > 100 µM | GI50 (SF-268): 3.07 µM | TGI (SF-268): 20.3 µM | CC50 (SF-268; [6]): > 100 µM | GI50 (NCI-H226): 7.28 µM | TGI (NCI-H226): > 100 µM | CC50 (NCI-H226; [6]): > 100 µM | GI50 (MOLT-4): > 100 µM | TGI (MOLT-4): > 100 µM | CC50 (MOLT-4; [6]): > 100 µM | GI50 (SW-620): > 100 µM | TGI (SW-620): > 100 µM | CC50 (SW-620; [6]): > 100 µM | GI50 (SK-MEL-2): 5.04 µM | TGI (SK-MEL-2): 28.8 µM | CC50 (SK-MEL-2; [6]): > 100 µM | GI50 [4]: > 100 µM | TGI [4]: > 100 µM | CC50 [4, 6]: > 100 µM | GI50 [5]: 2.12 µM | TGI [5]: 6.42 µM | CC50 [5, 6]: > 100 µM | GI50 (SN12C): 26.2 µM | TGI (SN12C): > 100 µM | CC50 (SN12C; [6]): > 100 µM

Source: ChEMBL document CHEMBL3102806, “1,2,4-Triazole/oxime hybrids as new strategy for nitric oxide donors: Synthesis, anti-inflammatory, ulceroginicity and antiproliferative activities” (Eur J Med Chem, 2014)
